One may read the IC50 as the concentration that inhibits the measured activity by half.

Drawing on ChEMBL document CHEMBL1144324, “2,3-Dimethoxy-5-methyl-1,4-benzoquinones and 2-methyl-1,4-naphthoquinones: glycation inhibitors with lipid peroxidation activity” (Bioorg Med Chem Lett, 2005), this text covers IC50 for six compounds.

What all share (type): functional, organism-based
Assay [1] is filed under the species Rattus norvegicus. Put plainly: Inhibitory concentration against lipid peroxidation in rat. A digest of the protocol:
(§1)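 TBARS assay in rat brain homogenate (5 mg protein/mL). Compound was preincubated with homogenate 20 min at 37 °C with shaking, then peroxidation was started with 0.02 mM FeCl2 and 0.25 mM ascorbic acid for 30 min at 37 °C. The reaction was stopped with perchloric acid and centrifuged. Supernatant was reacted with 0.5% TBA at 80 °C for 1 h and A532 read against a 1,1,3,3-tetraethoxypropane standard.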

For assay [2], the species on record is Bos taurus. Put plainly: Inhibitory concentration against bovine serum albumin glycation was determined.
Assay [3] is filed under the species Rattus norvegicus. Put plainly: Inhibitory concentration for lipid peroxidation in rat. A digest of the protocol:
as §1

The species named for assay [4] is Bos taurus. Briefly: Inhibitory concentration against bovine serum albumin glycation; Not active from 3.80 nM to 1.00 mM.

With `CC1=C(Br)C(=O)c2ccccc2C1=O`, the half-maximal inhibitory concentration (IC50) was found to be 1.1 µM in the assay listed under Rattus norvegicus [1] and 144 µM in the assay listed under Bos taurus [2].

The compound `COC1=C(OC)C(=O)C(C(=O)NCCc2ccccc2)=C(C)C1=O` registered an IC50 in the assay filed under Rattus norvegicus [3] of 29.2 µM.

Consider `COC1=C(OC)C(=O)C(c2ccccc2)=C(C)C1=O`, for which the IC50 was found to be 39.4 µM in the assay listed under Rattus norvegicus [1] and 218 µM in the assay filed under Bos taurus [2].

With `CC1=C(Cl)C(=O)c2ccccc2C1=O`, the IC50 was 1.41 µM in the assay filed under Rattus norvegicus [1] and 199 µM in the assay listed under Bos taurus [2].

On to `Cc1c(C)c2c(c(C)c1O)CC[C@@](C)(CCC[C@H](C)CCC[C@H](C)CCCC(C)C)O2` [ALPHA-TOCOPHEROL], for which the IC50 entry in the assay filed under Bos taurus [4] was “Not Active”.

In turn, `CC1=CC(=O)c2ccccc2C1=O` [MENADIONE] gave an IC50 in the assay filed under Rattus norvegicus [1] of 12.2 µM.
